According to ChEMBL document CHEMBL4382230, “Structure-activity relationships, biological evaluation and structural studies of novel pyrrolonaphthoxazepines as antitumor agents” (Eur J Med Chem, 2019):
Values after ≈ are worked out from the molar mass of the structure shown. Active and inactive are the calls of the source. The rule behind the calls is not given here.

Key:
HL-60 [1] = assay: Cytotoxicity against human HL60 cells assessed as reduction in cell viability after 72 hrs by alamar blue assay; type: functional, cell-based; conditions: HL-60, 72 h
Summary of the method: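 HL-60 at 300,000 cells/ml treated in triplicate with compound or vehicle (0.1% v/v DMSO) for 72 h. Cells then incubated in 10% (v/v) AlamarBlue and fluorescence read at excitation 544 nm, emission 590 nm. IC50 is the mean of at least three separate determinations.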

HL-60 [2] = assay: Cell cycle arrest in human HL60 cells assessed as accumulation of cells at G2/M phase at 10 uM after 24 hrs by propidium iodide staining-based flow cytometric analysis; type: functional
Summary of the method: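 HL-60 exposed to 10 μM for 24 h, vehicle 0.1% DMSO. Cells plated at 2×10^5 cells/mL, stained in PBS with 0.1% sodium citrate, 0.1% NP40 and propidium iodide for 30 min at room temperature in the dark. DNA content by flow cytometry; G2/M fraction reported.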

[3] = Solubility of compound in pH 7.4 aqueous solution after 12 hrs by HPLC analysis; type: physicochemical
Summary of the method: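 Water solubility at pH 7.4 measured by HPLC analysis.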

GISTT1 = assay: Cytotoxicity against human GISTT1 cells assessed as reduction in cell viability at 1 uM after 48 hrs by alamar blue assay; type: functional, cell-based
Summary of the method: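 GIST-T1 seeded at 4000 cells/well, exposed to 1 or 10 μM for 48 h; viability read by AlamarBlue.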

Tubulin (Homo sapiens) [4] = biological target: T1, Tubulin (Homo sapiens) (UniProt P68371+Q9H4B7+P0DPH7+P68366+Q13509+Q71U36+P04350+Q3ZCM7+P07437+P68363+Q9BQE3+Q6PEY2+Q13885+Q9BVA1+Q9BUF5); assay: Inhibition of tubulin (unknown origin) polymerization at 27.5 uM measured over 70 mins by turbidity method; type: protein-complex assay
Summary of the method: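 Tubulin at 25 µM in GAB buffer (10 mM sodium phosphate, 30% glycerol, 1 mM EGTA, 6 mM MgCl2, 1 mM GTP, pH 6.7) with 27.5 µM compound or DMSO vehicle. Turbidity is read at 355 nm for 70 min at 37 °C. Data are normalized to the initial stable absorbance plateau to correct for compound absorbance.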

[5] = Apparent solubility of compound in sodium phosphate buffer at 15 uM after 20 mins; type: physicochemical
A2780 = assay: Cytotoxicity against human A2780 cells after 48 hrs by MTT assay; type: functional, cell-based; conditions: A2780, 48 h
Summary of the method: (§1)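 Cells seeded at 12,000 to 17,000 per well depending on line, incubated overnight, then given serial dilutions of ligand for 48 h. MTT at 2.5 mg/mL added for 4 h at 37 °C, formazan solubilized overnight (10% SDS, 45% dimethylformamide, pH 5.5), absorbance read at 595/690 nm. IC50 from log-dose response curves; mean ± SE of three independent assays.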

[6] = Cytotoxicity against human A2780AD cells after 48 hrs by MTT assay; type: functional, cell-based; summary of the method: as §1
[7] = Ratio of IC50 for human A2780AD cells to IC50 for human A2780 cells; type: functional
Summary of the method: (§2)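 Relative resistance: IC50 in the P-gp overexpressing resistant line divided by IC50 in the parental line. Both IC50s came from the 48 h MTT assay (serial dilutions, absorbance at 595/690 nm, log-dose response curves, three independent assays).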

NIH3T3 [8] = assay: Cytotoxicity against mouse NIH/3T3 cells after 48 hrs by MTT assay; type: cell-based; conditions: NIH3T3, 48 h; summary of the method: as §1
NIH3T3 [9] = assay: Cytotoxicity against mouse NIH/3T3 cells harboring MDR G185 after 48 hrs by MTT assay; type: functional, cell-based; conditions: NIH3T3, 48 h; summary of the method: as §1
[10] = Ratio of IC50 for mouse NIH/3T3 cells harboring MDR G185 to IC50 for mouse NIH/3T3 cells; summary of the method: as §2
A549 = assay: Cytotoxicity against human A549 cells assessed as reduction in cell survival at 0.1 to 10 uM after 18 hrs by MTT assay; type: functional, cell-based
Summary of the method: (§3)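 Seeded at 2,500 cells/well in medium with 10% serum. After adhesion, exposed to 0.1, 1 and 10 μM in medium with 5% serum for 18 h. Medium then replaced with fresh medium containing 1.2 mM MTT for 4 h; formazan dissolved in DMSO, absorbance at 540 nm. Results given as % of basal response.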

B16-F10 = assay: Cytotoxicity against mouse B16F10 cells assessed as reduction in cell survival at 0.1 to 10 uM after 18 hrs by MTT assay; type: functional, cell-based; summary of the method: as §3
PC-9 = assay: Cytotoxicity against human PC9 cells assessed as reduction in cell survival at 0.1 to 10 uM after 18 hrs by MTT assay; type: functional, cell-based; summary of the method: as §3
HCC827 [11] = assay: Cytotoxicity against human HCC827 cells assessed as reduction in cell survival at 0.1 to 10 uM after 18 hrs by MTT assay; type: functional, cell-based; summary of the method: as §3
HCC827 [12] = assay: Cytotoxicity against human HCC827 cells assessed as reduction in cell survival at 0.1 to 10 uM after 50 to 60 hrs by MTT assay; type: functional, cell-based
NB-4 [13] = assay: Cell cycle arrest in human NB4 cells assessed as accumulation of cells at G1 phase after 24 hrs by propidium iodide staining-based flow cytometric analysis; type: functional
Summary of the method: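 NB4 cultured at 37 °C, 5% CO2 in RPMI-1640 with 10% heat-inactivated FBS. Treated at 50 and 100 nM, 1 and 10 μM for 24 h. Cells fixed/permeabilized in 70% ethanol overnight at 4 °C, then given RNase and 20 μg/ml PI for 30 min. Doublets excluded, 20,000 events per sample; cell-cycle phase distribution analysed.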

NB-4 [14] = assay: Induction of differentiation in human NB4 cells at 500 nM after 24 hrs in presence of ATRA by CD11c staining-based flow cytometric analysis; type: functional, cell-based
Summary of the method: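 NB4 exposed to 0.5 μM compound together with 1 μM ATRA for 24 h. Cells stained with PE-conjugated CD11c (mouse IgG1-PE control) for 1 h at 4 °C in the dark, washed, resuspended in PBS with propidium iodide (0.25 μg/mL), then analysed by flow cytometry. Biological triplicates, mean ± S.E.M.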

Tubulin (Homo sapiens) [15] = biological target: T1, Tubulin (Homo sapiens); assay: Displacement of podophyllotoxin from tubulin (unknown origin) by ultracentrifugation method; type: protein-complex assay
B16-F1 = assay: Cytotoxicity against mouse B16-F1 cells assessed as reduction in cell survival at 0.1 to 10 uM after 18 hrs by MTT assay; type: functional, cell-based; summary of the method: as §3
Tubulin (Homo sapiens) [16] = biological target: T1, Tubulin (Homo sapiens); assay: Binding affinity to tubulin (unknown origin) by analytical ultracentrifugation

Compound	IC50 (HL-60 [1])	Activity (HL-60 [2])	IC50 (A2780)	IC50 [6]	Ratio IC50 [7]	IC50 (NIH3T3 [8])	IC50 (NIH3T3 [9])	Ratio IC50 [10]	also measured
O=C1c2cccn2-c2cc3ccccc3cc2OC1c1cccc2cccnc12 (configuration not stated)	1080 nM								
CC(=O)NC1=C(c2cccc3ccccc23)Oc2cc3ccccc3cc2-n2cccc21		Active							
O=C1c2cccn2-c2cc3ccccc3cc2OC1c1cccc2ncccc12 (configuration not stated)	2770 nM								
CCN(CC)CCCC(C)NC(=O)OC1=C(c2cccc3ccccc23)Oc2cc3ccccc3cc2-n2cccc21 (configuration not stated)		Active							
COC(=O)Nc1nc2ccc(C(=O)c3cccs3)cc2[nH]1 [NOCODAZOLE]									solubility at 12 h [3]: < 1000 µg/mL
CC(=O)OC1=C(c2cccc3cccnc23)Oc2cc3ccccc3cc2-n2cccc21	263 nM	Active	76 nM	79 nM	1.03	34 nM	68 nM	2	Activity (GISTT1): Active; inhibition (Tubulin (Homo sapiens) [4]): Active; solubility at 20 min, 15 µM [5]: 0.36 µM (≈ 0.151 µg/mL); Activity (A549): Active; Activity (B16-F10): Active; Activity (PC-9): Active; Activity (HCC827 [11]): Active; Activity (HCC827 [12]): inactive; Activity (NB-4 [13]): Dose-dependent effect; Activity (NB-4 [14]): Active; inhibition (Tubulin (Homo sapiens) [15]): Active; Activity (B16-F1): Active; Kb (Tubulin (Homo sapiens) [16]): 115 ×10⁷ /M
CC(=O)OC1=C(c2cccc3cnccc23)Oc2cc3ccccc3cc2-n2cccc21			301 nM	810 nM	2.69	375 nM	876 nM	2.33	inhibition (Tubulin (Homo sapiens) [4]): Active; solubility at 20 min, 15 µM [5]: 0.22 µM (≈ 0.0921 µg/mL); inhibition (Tubulin (Homo sapiens) [15]): Active; Kb (Tubulin (Homo sapiens) [16]): 16 ×10⁷ /M
CC[C@]1(O)C[C@@H]2CN(CCc3c([nH]c4ccccc34)[C@@](C(=O)OC)(c3cc4c(cc3OC)N(C)[C@H]3[C@@](O)(C(=O)OC)[C@H](OC(C)=O)[C@]5(CC)C=CCN6CC[C@]43[C@@H]65)C2)C1 [VINBLASTINE]			0.5 nM	44 nM	88	1 nM	70.4 nM	70.4	
COc1cc2c(c(OC)c1OC)-c1ccc(OC)c(=O)cc1[C@@H](NC(C)=O)CC2 [COLCHICINE]			13.1 nM	500 nM	38.2	25 nM	1120 nM	44.7	
CC(=O)OC1=C(c2cnc3ccccc3c2)Oc2cc3ccccc3cc2-n2cccc21	6460 nM	Active							Activity (A549): inactive; Activity (B16-F10): inactive; Activity (PC-9): inactive; Activity (HCC827 [11]): inactive; Activity (HCC827 [12]): inactive; Activity (B16-F1): inactive
CN(C)C(=O)OC1=C(c2cccc3cccnc23)Oc2cc3ccccc3cc2-n2cccc21	300 nM								Activity (GISTT1): Active
CC(=O)O[C@H]1C(=O)[C@@]2(C)[C@H]([C@H](OC(=O)c3ccccc3)[C@]3(O)C[C@H](OC(=O)[C@H](O)[C@@H](NC(=O)c4ccccc4)c4ccccc4)C(C)=C1C3(C)C)[C@]1(OC(C)=O)CO[C@@H]1C[C@@H]2O [PACLITAXEL]			3.3 nM	700 nM	212.12	25 nM	4880 nM	195	
CCN(CC)C(=O)OC1=C(c2cccc3cccnc23)Oc2cc3ccccc3cc2-n2cccc21	4580 nM								
CCc1ccc2cccc(C3=C(OC(=O)N(CC)CC)c4cccn4-c4cc5ccccc5cc4O3)c2n1		Active							
CCN(CC)CCCC(C)NC(=O)OC1=C(c2cccc3cccnc23)Oc2cc3ccccc3cc2-n2cccc21 (configuration not stated)		Active	1900 nM	1350 nM	0.71	2300 nM	2500 nM	1.08	inhibition (Tubulin (Homo sapiens) [4]): Active; solubility at 20 min, 15 µM [5]: 2.89 µM (≈ 1.62 µg/mL); inhibition (Tubulin (Homo sapiens) [15]): Active; Kb (Tubulin (Homo sapiens) [16]): 114 ×10⁷ /M
